Key:
[1] = biological target: T1, Coagulation factor VII/tissue factor (Homo sapiens) (UniProt P08709+P13726); experiment: Selectivity for fVIIa/TF complex over fXa; assay type: protein-complex assay
Outline: (§1)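 Ki ratios; fXa and thrombin assays pH 7.4, fVIIa assay with 7 nM fVIIa, 11 nM relipidated tissue factor, 5 mM CaCl2 and substrate CH3SO2-D-CHA-But-Arg-pNA.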

[2] = biological target: T1, Coagulation factor VII/tissue factor (Homo sapiens); experiment: Selectivity for fVIIa/TF complex over fIIa; assay type: protein-complex assay; outline: as §1
[3] = biological target: T1, Coagulation factor VII/tissue factor (Homo sapiens); experiment: Anticoagulant potency in human plasma as measured by prothrombin time; assay type: functional, cell-free
Outline: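 Clotting assay in human plasma on a coagulation analyzer run per manufacturer's instructions; concentration doubling prothrombin time reported.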

[4] = biological target: T2, Coagulation factor VII (Homo sapiens, UniProt P08709); experiment: Binding affinity to F7a/TF complex; assay type: protein-complex assay
T2 sequence (P08709 whole entry): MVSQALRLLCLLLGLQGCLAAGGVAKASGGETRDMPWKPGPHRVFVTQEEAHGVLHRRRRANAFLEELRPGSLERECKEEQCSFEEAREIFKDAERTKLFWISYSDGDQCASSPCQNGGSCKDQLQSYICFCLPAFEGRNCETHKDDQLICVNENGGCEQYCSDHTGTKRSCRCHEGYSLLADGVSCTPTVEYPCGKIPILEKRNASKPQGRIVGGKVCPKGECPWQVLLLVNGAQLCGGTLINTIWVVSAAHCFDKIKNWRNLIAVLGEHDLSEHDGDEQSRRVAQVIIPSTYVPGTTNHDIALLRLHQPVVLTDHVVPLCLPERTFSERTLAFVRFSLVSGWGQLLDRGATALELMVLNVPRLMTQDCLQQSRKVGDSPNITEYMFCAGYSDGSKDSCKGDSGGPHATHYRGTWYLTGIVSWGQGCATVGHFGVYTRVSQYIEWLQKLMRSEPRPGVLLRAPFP

[5] = Plasma clearance in iv dosed C57BL/6 mice; assay type: ADME, organism-based; settings: C57BL/6, mouse
Outline: (§2)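 Single IV dose to female C57BL/6 mice or male Sprague–Dawley rats, NZW rabbits, Beagle dogs, or baboons; plasma concentrations measured by LC/MS/MS.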

[6] = biological target: CYP2C9 (Homo sapiens, UniProt P11712); experiment: Inhibition of CYP2C9 at 10 uM; assay type: ADME
CYP2C9, sequence (P11712 whole entry): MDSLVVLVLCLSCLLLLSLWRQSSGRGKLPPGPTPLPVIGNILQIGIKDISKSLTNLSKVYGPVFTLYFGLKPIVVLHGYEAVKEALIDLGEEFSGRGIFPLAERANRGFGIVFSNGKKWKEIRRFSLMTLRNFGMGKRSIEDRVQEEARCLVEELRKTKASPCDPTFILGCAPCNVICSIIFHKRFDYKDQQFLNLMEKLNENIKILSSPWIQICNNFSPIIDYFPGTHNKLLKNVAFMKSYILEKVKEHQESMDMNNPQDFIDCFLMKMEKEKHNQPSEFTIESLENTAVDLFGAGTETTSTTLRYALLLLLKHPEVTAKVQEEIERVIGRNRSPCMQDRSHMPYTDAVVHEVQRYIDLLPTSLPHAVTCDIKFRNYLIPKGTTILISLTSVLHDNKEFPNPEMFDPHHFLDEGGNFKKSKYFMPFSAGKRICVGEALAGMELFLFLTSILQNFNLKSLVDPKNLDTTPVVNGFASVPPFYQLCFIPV
Outline: (§3)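 Five cytochrome P450 isozymes tested at 10 µM; percent inhibition.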

[7] = system: Baboon; experiment: Inhibition of platelet deposition in baboon at 0.03 mg/kg, iv 1 hr post dose relative to control; assay type: functional; settings: Papio, in Papio anubis
Outline: (§4)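 Conscious non-anticoagulated baboons with chronic femoral arterio-venous shunt; single IV bolus, thrombogenic device inserted 5 min post dose. Device: 2 cm ePTFE graft (4 mm id) filled with relipidated tissue factor, flow 100 mL/min (shear 265/s), 60 min. Platelets: 111-In-labeled autologous, gamma camera every 5 min; fibrin: 125-I fibrinogen, graft counted after 30 days decay; PT monitored throughout; reduction vs saline control.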

[8] = system: Baboon; experiment: Inhibition of platelet deposition in baboon at 0.5 mg/kg, iv 1 hr post dose relative to control; assay type: functional; settings: Papio, in Papio anubis; outline: as §4
[9] = biological target: CYP2D6 (Homo sapiens, UniProt P10635); experiment: Inhibition of CYP2D6 at 10 uM; assay type: ADME; outline: as §3
CYP2D6, sequence (P10635 whole entry): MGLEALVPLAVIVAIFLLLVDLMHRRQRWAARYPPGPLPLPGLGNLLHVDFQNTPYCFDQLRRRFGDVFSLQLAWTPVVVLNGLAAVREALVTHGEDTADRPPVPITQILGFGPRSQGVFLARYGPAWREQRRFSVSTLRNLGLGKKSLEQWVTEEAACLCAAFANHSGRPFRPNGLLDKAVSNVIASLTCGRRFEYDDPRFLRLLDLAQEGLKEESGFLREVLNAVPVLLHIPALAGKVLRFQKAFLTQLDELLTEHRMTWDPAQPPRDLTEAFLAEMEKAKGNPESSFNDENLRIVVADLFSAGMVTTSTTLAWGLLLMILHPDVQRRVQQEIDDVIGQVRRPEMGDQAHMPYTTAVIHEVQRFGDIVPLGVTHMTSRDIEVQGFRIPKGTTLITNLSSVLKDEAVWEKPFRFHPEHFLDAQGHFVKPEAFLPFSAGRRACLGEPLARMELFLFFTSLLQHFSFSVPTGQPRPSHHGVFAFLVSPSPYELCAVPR

[10] = Plasma clearance in iv dosed New Zealand White rabbit; assay type: ADME, organism-based, Oryctolagus cuniculus; outline: as §2
[11] = biological target: T1, Coagulation factor VII/tissue factor (Homo sapiens); experiment: Ratio of prothrombin time in baboon over prothrombin time in human
[12] = system: Mus musculus; experiment: Volume of distribution in iv dosed C57BL/6 mice; assay type: ADME, organism-based; settings: in vivo; outline: as §2
[13] = system: Baboon; experiment: Inhibition of fibrin deposition in baboon at 0.1 mg/kg, iv 1 hr post dose relative to control; assay type: functional; settings: Papio, in Papio anubis; outline: as §4
[14] = Mean residence time in iv dosed Beagle dog; assay type: ADME, organism-based, Canis lupus familiaris; settings: in vivo; outline: as §2
[15] = system: Canis familiaris; experiment: Volume of distribution in iv dosed Beagle dog; assay type: ADME, organism-based, Canis lupus familiaris; settings: in vivo; outline: as §2
[16] = system: Oryctolagus cuniculus; experiment: Volume of distribution in iv dosed New Zealand White rabbit; assay type: ADME, organism-based; settings: in vivo; outline: as §2
[17] = Plasma clearance in iv dosed Beagle dog; assay type: ADME, organism-based, Canis lupus familiaris; outline: as §2
[18] = biological target: T1, Coagulation factor VII/tissue factor (Homo sapiens); experiment: Anticoagulant potency in baboon as measured by prothrombin time at 0.1 mg/kg, iv 1 hr post dose; assay type: functional, organism-based; set-up: dose 0.1 mg/kg; settings: Papio, target entry is the homologue from another species; outline: as §4
[19] = Plasma clearance in iv dosed baboon; assay type: ADME, organism-based, Papio; outline: as §2
[20] = Mean residence time in iv dosed baboon; assay type: ADME, organism-based, Papio; settings: in vivo; outline: as §2
[21] = biological target: CYP3A4 (Homo sapiens, UniProt P08684); experiment: Inhibition of CYP3A4 at 10 uM; assay type: ADME; outline: as §3
CYP3A4, sequence (P08684 whole entry): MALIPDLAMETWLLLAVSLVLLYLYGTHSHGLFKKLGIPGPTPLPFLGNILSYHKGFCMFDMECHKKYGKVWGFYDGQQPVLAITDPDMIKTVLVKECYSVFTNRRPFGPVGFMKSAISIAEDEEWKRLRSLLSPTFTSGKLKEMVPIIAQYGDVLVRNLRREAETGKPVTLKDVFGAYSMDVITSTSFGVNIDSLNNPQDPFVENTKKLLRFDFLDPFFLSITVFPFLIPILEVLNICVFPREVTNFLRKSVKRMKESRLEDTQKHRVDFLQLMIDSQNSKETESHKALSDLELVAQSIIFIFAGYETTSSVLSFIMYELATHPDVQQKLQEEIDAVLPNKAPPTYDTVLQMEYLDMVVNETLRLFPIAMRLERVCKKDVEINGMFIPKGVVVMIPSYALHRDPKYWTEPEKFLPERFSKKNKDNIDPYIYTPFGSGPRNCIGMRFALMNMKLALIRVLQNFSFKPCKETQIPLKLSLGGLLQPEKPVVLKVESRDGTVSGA

[22] = biological target: CYP2C19 (Homo sapiens, UniProt P33261); experiment: Inhibition of CYP2C19 at 10 uM; assay type: ADME; outline: as §3
CYP2C19, sequence (P33261 whole entry): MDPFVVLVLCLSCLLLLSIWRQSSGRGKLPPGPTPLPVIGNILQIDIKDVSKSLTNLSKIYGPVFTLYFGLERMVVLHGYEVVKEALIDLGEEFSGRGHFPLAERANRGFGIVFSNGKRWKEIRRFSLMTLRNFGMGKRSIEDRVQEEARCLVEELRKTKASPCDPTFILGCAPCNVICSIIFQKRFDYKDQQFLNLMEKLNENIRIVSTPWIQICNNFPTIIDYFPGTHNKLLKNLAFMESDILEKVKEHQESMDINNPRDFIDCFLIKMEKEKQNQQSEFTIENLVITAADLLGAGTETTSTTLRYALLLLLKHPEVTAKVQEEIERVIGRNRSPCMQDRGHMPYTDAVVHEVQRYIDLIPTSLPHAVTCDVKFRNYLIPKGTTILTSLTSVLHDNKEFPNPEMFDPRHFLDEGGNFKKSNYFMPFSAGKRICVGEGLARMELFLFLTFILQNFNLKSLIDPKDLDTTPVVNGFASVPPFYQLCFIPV

[23] = system: Rattus norvegicus; experiment: Volume of distribution in iv dosed Sprague-Dawley rat; assay type: ADME, organism-based; settings: in vivo; outline: as §2
[24] = system: Baboon; experiment: Effect on reduction of platelet deposition in iv dosed baboon after 60 mins; assay type: functional, organism-based; settings: Papio, 1 h
Outline: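 Sigmoid Emax model fitted to dose (mg/kg) versus percent inhibition of platelet deposition relative to control at 60 min post IV bolus in the baboon A-V shunt model; ED50 is the dose producing 50% of maximum effect.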

[25] = Mean residence time in iv dosed New Zealand White rabbit; assay type: ADME, organism-based, Oryctolagus cuniculus; settings: in vivo; outline: as §2
[26] = system: Baboon; experiment: Volume of distribution in iv dosed baboon; assay type: ADME, organism-based, Papio; settings: in vivo; outline: as §2
[27] = Mean residence time in iv dosed C57BL/6 mice; assay type: ADME, organism-based; settings: C57BL/6, mouse, in vivo; outline: as §2
[28] = system: Baboon; experiment: Inhibition of fibrin deposition in baboon at 0.03 mg/kg, iv 1 hr post dose relative to control; assay type: functional; settings: Papio, in Papio anubis; outline: as §4
[29] = biological target: T1, Coagulation factor VII/tissue factor (Homo sapiens); experiment: Anticoagulant potency in baboon as measured by prothrombin time at 0.03 mg/kg, iv 1 hr post dose; assay type: functional, organism-based; set-up: dose 0.03 mg/kg; settings: Papio, target entry is the homologue from another species; outline: as §4
[30] = biological target: T1, Coagulation factor VII/tissue factor (Homo sapiens); experiment: Anticoagulant potency in human plasma as measured by activated partial thromboplastin time
[31] = Mean residence time in iv dosed Sprague-Dawley rat; assay type: ADME, organism-based; settings: in vivo; outline: as §2
[32] = Plasma clearance in iv dosed Sprague-Dawley rat; assay type: ADME, organism-based; outline: as §2
[33] = biological target: T1, Coagulation factor VII/tissue factor (Homo sapiens); experiment: Anticoagulant potency in baboon as measured by prothrombin time at 0.5 mg/kg, iv 1 hr post dose; assay type: functional, organism-based; set-up: dose 0.5 mg/kg; settings: Papio, target entry is the homologue from another species; outline: as §4
[34] = system: Baboon; experiment: Inhibition of platelet deposition in baboon at 0.1 mg/kg, iv 1 hr post dose relative to control; assay type: functional; settings: Papio, in Papio anubis; outline: as §4
[35] = biological target: T3, CYP1A2 (Homo sapiens, UniProt P05177); experiment: Inhibition of CYP1A2 at 10 uM; assay type: ADME; outline: as §3
T3 sequence (P05177 whole entry): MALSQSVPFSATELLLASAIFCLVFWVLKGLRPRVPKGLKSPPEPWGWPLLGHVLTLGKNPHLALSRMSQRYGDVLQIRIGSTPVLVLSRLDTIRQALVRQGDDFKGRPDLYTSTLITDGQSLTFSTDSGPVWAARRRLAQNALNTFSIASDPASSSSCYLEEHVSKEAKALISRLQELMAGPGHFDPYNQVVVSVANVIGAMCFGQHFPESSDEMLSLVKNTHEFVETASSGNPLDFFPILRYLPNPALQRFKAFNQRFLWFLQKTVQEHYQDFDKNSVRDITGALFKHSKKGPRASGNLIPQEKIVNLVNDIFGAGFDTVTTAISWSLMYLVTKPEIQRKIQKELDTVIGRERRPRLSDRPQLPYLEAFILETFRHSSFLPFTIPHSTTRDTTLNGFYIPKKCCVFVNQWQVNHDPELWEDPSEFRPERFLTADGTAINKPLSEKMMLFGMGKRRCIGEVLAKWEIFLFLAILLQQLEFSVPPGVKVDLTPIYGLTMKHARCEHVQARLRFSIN

[36] = system: Baboon; experiment: Inhibition of fibrin deposition in baboon at 0.5 mg/kg, iv 1 hr post dose relative to control; assay type: functional; settings: Papio, in Papio anubis; outline: as §4

N=C(N)c1ccc2[nH]c(-c3cc(C(CC(=O)O)C(=O)O)cc(-c4cc(CC(N)=O)ccc4O)c3O)nc2c1 (configuration not stated)
Ratio Ki [1]: 280 | Ratio Ki [2]: 12500 | 2PT [3]: 6.4 µM

N=C(N)c1ccc2[nH]c(-c3cc(C(CC(=O)O)C(=O)O)cc(-c4cc(C(=O)O)ccc4O)c3O)nc2c1 (configuration not stated)
Ratio Ki [1]: 300 | Ki [4]: 43 nM | Ratio Ki [2]: 3500 | 2PT [3]: 8.2 µM

N=C(N)c1ccc2nc(-c3cc(C(CC(=O)O)C(=O)O)cc(-c4cc(CC(N)=O)ccc4O)c3O)[nH]c2c1 (configuration not stated)
Ki [4]: 12 nM

N=C(N)c1ccc2[nH]c(-c3cc(C(CC(=O)O)C(=O)O)cc(-c4cc(CC(=O)O)ccc4O)c3O)nc2c1 (configuration not stated)
Ratio Ki [1]: 125 | Ratio Ki [2]: 12500 | 2PT [3]: 6.2 µM

N=C(N)c1ccc2[nH]c(-c3cc(C(CC(=O)O)C(=O)O)cc(-c4cc(CNC(N)=O)ccc4O)c3O)nc2c1 (configuration not stated)
clearance [5]: 0.103 mL/min | inhibition at 10 µM [6]: < 40% | inhibition in vivo at 0.03 mg/kg [7]: 14% | Ratio Ki [1]: 3600 | inhibition in vivo at 0.5 mg/kg [8]: 87% | inhibition at 10 µM [9]: < 40% | clearance [10]: 6.1 mL/min | Ratio [11]: 1.05 | Vdss [12]: 2.43 mL | inhibition in vivo at 0.1 mg/kg [13]: 64% | MRT [14]: 3.73 h | Vdss [15]: 6750 mL | Vdss [16]: 1080 mL | clearance [17]: 30.5 mL/min | PT [18]: 11.3 s | clearance [19]: 26.5 mL/min | Ratio Ki [2]: > 100000 | MRT [20]: 3.87 h | inhibition at 10 µM [21]: < 40% | inhibition at 10 µM [22]: < 40% | Vdss [23]: 55.2 mL | EC50 [24]: 170 nM | ED50 ([24]; in Papio anubis, iv): 0.06 mg/kg | Emax ([24]; in Papio anubis, iv): 99% | MRT [25]: 3.03 h | Vdss [26]: 5854 mL | MRT [27]: 0.392 h | inhibition in vivo at 0.03 mg/kg [28]: 20% | PT [29]: 11.3 s | 2aPTT [30]: 0.8 µM | MRT [31]: 1.15 h | clearance [32]: 0.81 mL/min | PT [33]: 11.6 s | inhibition in vivo at 0.1 mg/kg [34]: 61% | inhibition at 10 µM [35]: < 40% | inhibition in vivo at 0.5 mg/kg [36]: 86%

N=C(N)c1ccc2nc(-c3cc(C(CC(=O)O)C(=O)O)cc(-c4cc(CC(=O)O)ccc4O)c3O)[nH]c2c1 (configuration not stated)
Ki [4]: 12 nM

N=C(N)c1ccc2[nH]c(-c3cc(C(CC(=O)O)C(=O)O)cc(-c4cc(CCC(=O)O)ccc4O)c3O)nc2c1 (configuration not stated)
Ratio Ki [1]: 350 | Ki [4]: 13 nM | Ratio Ki [2]: 11500 | 2PT [3]: 5.4 µM

N=C(N)c1ccc2[nH]c(-c3cc(C(CC(=O)O)C(=O)O)cc(-c4cc(C(N)=O)ccc4O)c3O)nc2c1 (configuration not stated)
Ratio Ki [1]: 1100 | Ki [4]: 14 nM | Ratio Ki [2]: 10700 | 2PT [3]: 3.6 µM

N=C(N)c1ccc2[nH]c(-c3cc(C(CC(=O)O)C(=O)O)cc(-c4cc(CN)ccc4O)c3O)nc2c1 (configuration not stated)
Ratio Ki [1]: 510 | Ki [4]: 35 nM | Ratio Ki [2]: 4200 | 2PT [3]: 2.9 µM

N=C(N)c1ccc2[nH]c(-c3cc(C(CC(=O)O)C(=O)O)cc(-c4cc(NC(N)=O)ccc4O)c3O)nc2c1 (configuration not stated)
Ratio Ki [1]: 270 | Ki [4]: 44 nM | Ratio Ki [2]: 3400 | 2PT [3]: 4.9 µM

N=C(N)c1ccc2[nH]c(-c3cc(C(CC(=O)O)C(=O)O)cc(-c4cc(F)ccc4O)c3O)nc2c1 (configuration not stated)
Ratio Ki [1]: 1800 | Ratio Ki [2]: 55500 | 2PT [3]: 10.2 µM
